Assay [1] deals with T1, Pituitary adenylate cyclase-activating polypeptide type I receptor (Homo sapiens, UniProt P41586). Put plainly: Displacement of [125I]Ac-PACAP27 from human recombinant PAC1 receptor expressed in CHO cells by gamma- counter. It counts as cell-based.
Target sequence in this assay (P41586 whole entry): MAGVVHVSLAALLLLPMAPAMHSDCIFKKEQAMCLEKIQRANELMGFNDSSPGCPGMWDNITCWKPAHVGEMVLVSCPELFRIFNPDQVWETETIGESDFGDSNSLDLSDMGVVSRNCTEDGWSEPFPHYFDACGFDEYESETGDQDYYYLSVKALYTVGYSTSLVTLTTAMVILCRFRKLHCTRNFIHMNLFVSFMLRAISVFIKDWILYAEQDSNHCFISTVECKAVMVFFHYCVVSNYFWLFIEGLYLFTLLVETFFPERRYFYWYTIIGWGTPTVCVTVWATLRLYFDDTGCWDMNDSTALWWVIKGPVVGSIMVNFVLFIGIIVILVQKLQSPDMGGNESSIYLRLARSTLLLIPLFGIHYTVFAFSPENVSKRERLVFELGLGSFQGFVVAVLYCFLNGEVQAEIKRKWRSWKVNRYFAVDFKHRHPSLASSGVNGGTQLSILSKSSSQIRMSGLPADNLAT
Assay [2] deals with T1, Pituitary adenylate cyclase-activating polypeptide type I receptor. Put plainly: Agonist activity at human recombinant PAC1 receptor expressed in CHO cells assessed as PACAP38-induced calcium mobilization by FLIPR assay relative to PACAP38. It counts as functional, cell-based. The gist of the method: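 CHO cells stably expressing recombinant human PAC1, plated 24 h before assay, loaded with fluo-4 AM for 60 min at 37 °C in the dark, then rinsed into HBSS for 15 min at 37 °C. Peptide was added 18 s into a 150 s read (ex 480/em 525 nm), at final concentrations of 1 × 10-12 to 1 × 10^-5 M. Response was normalised to 1 × 10^-5 M PACAP38 on each plate. EC50 and efficacy came from nonlinear regression; 4-10 independent assays in duplicate.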
Target sequence in this assay (P41586 21-468 limits assumed): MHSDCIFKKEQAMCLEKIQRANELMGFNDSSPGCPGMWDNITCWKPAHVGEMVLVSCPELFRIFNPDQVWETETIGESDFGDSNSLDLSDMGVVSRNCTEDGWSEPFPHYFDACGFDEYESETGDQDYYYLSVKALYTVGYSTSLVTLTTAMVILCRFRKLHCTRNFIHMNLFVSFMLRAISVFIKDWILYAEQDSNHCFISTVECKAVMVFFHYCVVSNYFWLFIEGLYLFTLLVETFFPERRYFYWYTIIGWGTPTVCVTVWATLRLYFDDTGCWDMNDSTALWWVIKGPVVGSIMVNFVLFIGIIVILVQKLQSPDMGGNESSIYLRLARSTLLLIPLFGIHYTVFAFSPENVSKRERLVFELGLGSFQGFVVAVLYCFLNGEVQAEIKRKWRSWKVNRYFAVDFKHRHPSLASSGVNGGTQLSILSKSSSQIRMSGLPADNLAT

Assay [3] has the same target. Put plainly: Agonist activity at human recombinant PAC1 receptor expressed in CHO cells assessed as PACAP38-induced calcium mobilization by FLIPR assay. The class given is functional, cell-based. In outline: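 CHO cells stably expressing recombinant human PAC1, plated 24 h before assay, loaded with fluo-4 AM for 60 min at 37 °C in the dark, then rinsed into HBSS for 15 min at 37 °C. EC50 and efficacy came from nonlinear regression; 4-10 independent assays in duplicate.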
Target sequence in this assay (P41586 whole entry): as the sequence (P41586 whole entry) above
(Calcium assays in cells follow changes in intracellular calcium, usually with a dye or a luminescent sensor.)

Consider eight compounds from ChEMBL document CHEMBL1138520, “Molecular and conformational determinants of pituitary adenylate cyclase-activating polypeptide (PACAP) for activation of the PAC1 receptor” (J Med Chem, 2009).

Where a SMILES comes first, the peptide text is derived from it. [ ]: non-standard residue; d: D form. Cha = N[C@@H](CC1CCCCC1)C(=O)O

The IC50 is the concentration that inhibits the measured activity by half. By Emax is commonly meant the maximal effect, on the per cent scale that the assay sets. As usually defined, the EC50 is the midpoint of the concentration-response curve.

As for `CC[C@H](C)[C@H](NC(=O)CNC(=O)[C@@H](CC(=O)O)NC(=O)[C@H](CO)NC(=O)[C@@H](N)Cc1cnc[nH]1)C(=O)N[C@@H](Cc1ccccc1)C(=O)N[C@H](C(=O)N[C@@H](CC(=O)O)C(=O)N[C@@H](CO)C(=O)N[C@@H](Cc1ccc(O)cc1)C(=O)N[C@@H](CO)C(=O)N[C@@H](CCCNC(=N)N)C(=O)N[C@@H](Cc1ccc(O)cc1)C(=O)N[C@@H](CCCNC(=N)N)C(=O)N[C@@H](CCCCN)C(=O)N[C@@H](CCC(N)=O)C(=O)N[C@@H](CCSC)C(=O)N[C@@H](C)C(=O)N[C@H](C(=O)N[C@@H](CCCCN)C(=O)N[C@@H](CCCCN)C(=O)N[C@@H](Cc1ccc(O)cc1)C(=O)N[C@@H](CC(C)C)C(=O)N[C@@H](C)C(=O)N[C@@H](C)C(=O)N[C@H](C(=O)N[C@@H](CC(C)C)C(=O)NCC(=O)N[C@@H](CCCCN)C(=O)N[C@@H](CCCNC(=N)N)C(=O)N[C@@H](Cc1ccc(O)cc1)C(=O)N[C@@H](CCCCN)C(=O)N[C@@H](CCC(N)=O)C(=O)N[C@@H](CCCNC(=N)N)C(=O)N[C@H](C(=O)N[C@@H](CCCCN)C(=O)N[C@@H](CC(N)=O)C(=O)N[C@@H](CCCCN)C(N)=O)C(C)C)C(C)C)C(C)C)[C@@H](C)O`, the 50% inhibitory concentration (IC50) in assay [1] was determined as 7.2 nM. The maximal response (Emax) in assay [2] was 98.6%. Besides, the concentration giving a half-maximal response (EC50) in assay [3] turned out to be 7.6 nM.

`CC[C@H](C)[C@H](NC(=O)CNC(=O)[C@H](CC(=O)O)NC(=O)[C@H](CO)NC(=O)[C@H](C)N)C(=O)N[C@@H](Cc1ccccc1)C(=O)N[C@H](C(=O)N[C@@H](CC(=O)O)C(=O)N[C@@H](CO)C(=O)N[C@@H](Cc1ccc(O)cc1)C(=O)N[C@@H](CO)C(=O)N[C@@H](CCCNC(=N)N)C(=O)N[C@@H](Cc1ccc(O)cc1)C(=O)N[C@@H](CCCNC(=N)N)C(=O)N[C@@H](CCCCN)C(=O)N[C@@H](CCC(N)=O)C(=O)N[C@@H](CCSC)C(=O)N[C@@H](C)C(=O)N[C@H](C(=O)N[C@@H](CCCCN)C(=O)N[C@@H](CCCCN)C(=O)N[C@@H](Cc1ccc(O)cc1)C(=O)N[C@@H](CC(C)C)C(=O)N[C@@H](C)C(=O)N[C@@H](C)C(=O)N[C@H](C(=O)N[C@@H](CC(C)C)C(N)=O)C(C)C)C(C)C)[C@@H](C)O`: the IC50 in assay [1] was 335 nM. Further, the Emax in assay [2] is 70%. In addition, in assay [3], the EC50 was 174 nM.

On to `CC[C@H](C)[C@H](NC(=O)CNC(=O)[C@H](CC(=O)O)N(C)C(=O)[C@H](CO)NC(=O)[C@@H](N)Cc1cnc[nH]1)C(=O)N[C@@H](Cc1ccccc1)C(=O)N[C@H](C(=O)N[C@@H](CC(=O)O)C(=O)N[C@@H](CO)C(=O)N[C@@H](Cc1ccc(O)cc1)C(=O)N[C@@H](CO)C(=O)N[C@@H](CCCNC(=N)N)C(=O)N[C@@H](Cc1ccc(O)cc1)C(=O)N[C@@H](CCCNC(=N)N)C(=O)N[C@@H](CCCCN)C(=O)N[C@@H](CCC(N)=O)C(=O)N[C@@H](CCSC)C(=O)N[C@@H](C)C(=O)N[C@H](C(=O)N[C@@H](CCCCN)C(=O)N[C@@H](CCCCN)C(=O)N[C@@H](Cc1ccc(O)cc1)C(=O)N[C@@H](CC(C)C)C(=O)N[C@@H](C)C(=O)N[C@@H](C)C(=O)N[C@H](C(=O)N[C@@H](CC(C)C)C(=O)NCC(=O)N[C@@H](CCCCN)C(=O)N[C@@H](CCCNC(=N)N)C(=O)N[C@@H](Cc1ccc(O)cc1)C(=O)N[C@@H](CCCCN)C(=O)N[C@@H](CCC(N)=O)C(=O)N[C@@H](CCCNC(=N)N)C(=O)N[C@H](C(=O)N[C@@H](CCCCN)C(=O)N[C@@H](CC(N)=O)C(=O)N[C@@H](CCCCN)C(N)=O)C(C)C)C(C)C)C(C)C)[C@@H](C)O`, for which the IC50 in assay [1] turned out to be 10.4 nM. The maximal response (Emax) in assay [2] is 92.5%. Moreover, the EC50 in assay [3] is 219 nM.

As for `CC[C@H](C)[C@H](NC(=O)CNC(=O)[C@H](CC(N)=O)NC(=O)[C@H](CO)NC(=O)[C@@H](N)Cc1cnc[nH]1)C(=O)N[C@@H](Cc1ccccc1)C(=O)N[C@H](C(=O)N[C@@H](CC(=O)O)C(=O)N[C@@H](CO)C(=O)N[C@@H](Cc1ccc(O)cc1)C(=O)N[C@@H](CO)C(=O)N[C@@H](CCCNC(=N)N)C(=O)N[C@@H](Cc1ccc(O)cc1)C(=O)N[C@@H](CCCNC(=N)N)C(=O)N[C@@H](CCCCN)C(=O)N[C@@H](CCC(N)=O)C(=O)N[C@@H](CCSC)C(=O)N[C@@H](C)C(=O)N[C@H](C(=O)N[C@@H](CCCCN)C(=O)N[C@@H](CCCCN)C(=O)N[C@@H](Cc1ccc(O)cc1)C(=O)N[C@@H](CC(C)C)C(=O)N[C@@H](C)C(=O)N[C@@H](C)C(=O)N[C@H](C(=O)N[C@@H](CC(C)C)C(N)=O)C(C)C)C(C)C)[C@@H](C)O`, the half-inhibitory concentration (IC50) in assay [1] was found to be 284 nM. In assay [2], the Emax stood at 91.2%. For the same compound, the EC50 in assay [3] amounted to 140 nM.

In the case of `CC[C@H](C)[C@H](NC(=O)CNC(=O)[C@H](CC(=O)O)NC(=O)[C@H](CO)NC(=O)[C@@H](N)Cc1cnc[nH]1)C(=O)N[C@@H](CC1CCCCC1)C(=O)N[C@H](C(=O)N[C@@H](CC(=O)O)C(=O)N[C@@H](CO)C(=O)N[C@@H](Cc1ccc(O)cc1)C(=O)N[C@@H](CO)C(=O)N[C@@H](CCCNC(=N)N)C(=O)N[C@@H](Cc1ccc(O)cc1)C(=O)N[C@@H](CCCNC(=N)N)C(=O)N[C@@H](CCCCN)C(=O)N[C@@H](CCC(N)=O)C(=O)N[C@@H](CCSC)C(=O)N[C@@H](C)C(=O)N[C@H](C(=O)N[C@@H](CCCCN)C(=O)N[C@@H](CCCCN)C(=O)N[C@@H](Cc1ccc(O)cc1)C(=O)N[C@@H](CC(C)C)C(=O)N[C@@H](C)C(=O)N[C@@H](C)C(=O)N[C@H](C(=O)N[C@@H](CC(C)C)C(=O)NCC(=O)N[C@@H](CCCCN)C(=O)N[C@@H](CCCNC(=N)N)C(=O)N[C@@H](Cc1ccc(O)cc1)C(=O)N[C@@H](CCCCN)C(=O)N[C@@H](CCC(N)=O)C(=O)N[C@@H](CCCNC(=N)N)C(=O)N[C@H](C(=O)N[C@@H](CCCCN)C(=O)N[C@@H](CC(N)=O)C(=O)N[C@@H](CCCCN)C(N)=O)C(C)C)C(C)C)C(C)C)[C@@H](C)O` (H-HSDGI[Cha]TDSYSRYRKQMAVKKYLAAVLGKRYKQRVKNK-NH2), the 50% inhibitory concentration (IC50) in assay [1] was 6.6 nM. Also, the Emax in assay [2] was 97.7%. Besides, in assay [3], the EC50 amounted to 2.6 nM.

As for `CC[C@H](C)[C@H](NC(=O)CNC(=O)[C@H](CC(=O)O)NC(=O)[C@H](CO)NC(=O)[C@@H](N)Cc1cnc[nH]1)C(=O)N[C@H](Cc1ccccc1)C(=O)N[C@H](C(=O)N[C@@H](CC(=O)O)C(=O)N[C@@H](CO)C(=O)N[C@@H](Cc1ccc(O)cc1)C(=O)N[C@@H](CO)C(=O)N[C@@H](CCCNC(=N)N)C(=O)N[C@@H](Cc1ccc(O)cc1)C(=O)N[C@@H](CCCNC(=N)N)C(=O)N[C@@H](CCCCN)C(=O)N[C@@H](CCC(N)=O)C(=O)N[C@@H](CCSC)C(=O)N[C@@H](C)C(=O)N[C@H](C(=O)N[C@@H](CCCCN)C(=O)N[C@@H](CCCCN)C(=O)N[C@@H](Cc1ccc(O)cc1)C(=O)N[C@@H](CC(C)C)C(=O)N[C@@H](C)C(=O)N[C@@H](C)C(=O)N[C@H](C(=O)N[C@@H](CC(C)C)C(=O)NCC(=O)N[C@@H](CCCCN)C(=O)N[C@@H](CCCNC(=N)N)C(=O)N[C@@H](Cc1ccc(O)cc1)C(=O)N[C@@H](CCCCN)C(=O)N[C@@H](CCC(N)=O)C(=O)N[C@@H](CCCNC(=N)N)C(=O)N[C@H](C(=O)N[C@@H](CCCCN)C(=O)N[C@@H](CC(N)=O)C(=O)N[C@@H](CCCCN)C(N)=O)C(C)C)C(C)C)C(C)C)[C@@H](C)O`, the IC50 in assay [1] is 951 nM. Besides, in assay [2], the Emax amounted to 93.2%. In assay [3], the EC50 stood at 1840 nM.

For the compound `CSCC[C@H](NC(=O)[C@H](CCC(N)=O)NC(=O)[C@H](CCCCN)NC(=O)[C@H](CCCNC(=N)N)NC(=O)[C@H](Cc1ccc(O)cc1)NC(=O)[C@H](CCCNC(=N)N)NC(=O)[C@H](CO)NC(=O)[C@H](Cc1ccc(O)cc1)NC(=O)[C@H](CO)NC(=O)[C@H](CC(=O)O)NC(=O)[C@@H](NC(=O)[C@H](Cc1ccccc1)NC(=O)[C@H](C)NC(=O)CNC(=O)[C@H](CC(=O)O)NC(=O)[C@H](CO)NC(=O)[C@@H](N)Cc1cnc[nH]1)[C@@H](C)O)C(=O)N[C@@H](C)C(=O)N[C@H](C(=O)N[C@@H](CCCCN)C(=O)N[C@@H](CCCCN)C(=O)N[C@@H](Cc1ccc(O)cc1)C(=O)N[C@@H](CC(C)C)C(=O)N[C@@H](C)C(=O)N[C@@H](C)C(=O)N[C@H](C(=O)N[C@@H](CC(C)C)C(N)=O)C(C)C)C(C)C`, the IC50 in assay [1] is 60.7 nM. Also, the Emax in assay [2] stood at 99.2%. Also, in assay [3], the EC50 amounted to 39.8 nM.

In the case of `CSCC[C@H](NC(=O)[C@H](CCC(N)=O)NC(=O)[C@H](CCCCN)NC(=O)[C@H](CCCNC(=N)N)NC(=O)[C@H](Cc1ccc(O)cc1)NC(=O)[C@H](CCCNC(=N)N)NC(=O)[C@H](CO)NC(=O)[C@H](Cc1ccc(O)cc1)NC(=O)[C@H](CO)NC(=O)[C@H](CC(=O)O)NC(=O)[C@@H](NC(=O)[C@H](Cc1ccccc1)NC(=O)[C@H](CC(C)C)N1CC[C@H](NC(=O)[C@H](CC(=O)O)NC(=O)[C@H](CO)NC(=O)[C@@H](N)Cc2cnc[nH]2)C1=O)[C@@H](C)O)C(=O)N[C@@H](C)C(=O)N[C@H](C(=O)N[C@@H](CCCCN)C(=O)N[C@@H](CCCCN)C(=O)N[C@@H](Cc1ccc(O)cc1)C(=O)N[C@@H](CC(C)C)C(=O)N[C@@H](C)C(=O)N[C@@H](C)C(=O)N[C@H](C(=O)N[C@@H](CC(C)C)C(N)=O)C(C)C)C(C)C`, in assay [1], the concentration for half-maximal inhibition (IC50) turned out to be 1980 nM. In assay [2], the maximal effect (Emax) is 54.1%. For the same compound, the half-maximal effective concentration (EC50) in assay [3] turned out to be 1030 nM.
